This is an account of results in ChEMBL document CHEMBL3124903, “Synthesis, docking and evaluation of antioxidant and antimicrobial activities of novel 1,2,4-triazolo[3,4-b][1,3,4]thiadiazol-6-yl)selenopheno[2,3-d]pyrimidines” (Eur J Med Chem, 2014).

In brackets after ≈: the same amount, converted by molar mass. Some results are limits rather than exact numbers.

Holding throughout (assay type): functional
One test relates to Bacillus subtilis. The test is described as follows: Antibacterial activity against Bacillus subtilis assessed as growth inhibition by microdilution broth susceptibility assay.
Another test relates to Klebsiella pneumoniae. The test is described as follows: Antibacterial activity against Klebsiella pneumoniae assessed as growth inhibition by microdilution broth susceptibility assay.
Test [1] can be described thus: Antioxidant activity assessed as NO radical scavenging activity after 150 mins by griess reagent method. For orientation: The Griess reaction detects nitrite, a stable product of nitric oxide.
Another test relates to Escherichia coli. The test is described as follows: Antibacterial activity against Escherichia coli assessed as growth inhibition by microdilution broth susceptibility assay. In general terms: In broth dilution the organism is exposed to a series of concentrations in liquid medium.
Test [2] has as its system Radical scavenging activity. The test can be described thus: Antioxidant activity assessed as DPPH radical scavenging activity after 30 mins by spectrophotometric assay. The method in brief:
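The compound is mixed with methanolic DPPH and incubated for 30 min at room temperature. Absorbance is read against a blank at 517 nm. Percent scavenging is taken from absorbance of a control with all reagents except the compound versus the sample. Runs are in triplicate, and IC50 is reported.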

A further test deals with Staphylococcus aureus. The test is described as follows: Antibacterial activity against Staphylococcus aureus assessed as growth inhibition by microdilution broth susceptibility assay.
The nature of test [3]: Antioxidant activity assessed as H2O2 radical scavenging activity.
Another test concerns Candida albicans. The test can be described thus: Antifungal activity against Candida albicans assessed as growth inhibition by NCCLS broth dilution assay. The method in brief: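 Yeast susceptibility is tested by the NCCLS reference broth dilution method. MIC is read as the endpoint, and a DMSO vehicle control is included.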
A further test has as its system Aspergillus flavus. The test is described as follows: Antifungal activity against Aspergillus flavus assessed as growth inhibition by NCCLS broth dilution assay.

With `O=C(O)c1cn(C2CC2)c2cc(N3CCNCC3)c(F)cc2c1=O` [CIPROFLOXACIN], the MIC in the test with Bacillus subtilis and in the test on Klebsiella pneumoniae was 6.25 µg/mL in each case.
For the compound `Cc1c(-c2nn3c(-c4ccc([N+](=O)[O-])cc4)nnc3s2)[se]c2ncnc(Nc3ccc(Cl)cc3)c12`, the IC50 in test [1] came out at 46.92 µg/mL (≈ 82.6 µM); in test [2], 33.28 µg/mL (≈ 58.6 µM); in test [3], 48.31 µg/mL (≈ 85.1 µM). In addition, the minimal inhibitory concentration (MIC) with Bacillus subtilis, in the test on Escherichia coli, with Staphylococcus aureus, in the test with Klebsiella pneumoniae, in the test on Candida albicans and in the test with Aspergillus flavus was more than 100 µg/mL throughout.
Regarding `COc1ccc(-c2nnc3sc(-c4[se]c5ncnc(Nc6ccc(Cl)cc6)c5c4C)nn23)cc1`, the IC50 was 19.82 µg/mL (≈ 35.8 µM) in [1], 12.75 µg/mL (≈ 23.1 µM) in [2] and 21.09 µg/mL (≈ 38.1 µM) in test [3]. In addition, the MIC with Bacillus subtilis came out at 25 µg/mL; in the test with Escherichia coli it was 12.5 µg/mL; in the test with Staphylococcus aureus, 12.5 µg/mL; with Klebsiella pneumoniae, 25 µg/mL; in the test with Candida albicans it was 6.25 µg/mL (≈ 11.3 µM); in the test with Aspergillus flavus it was 6.25 µg/mL (≈ 11.3 µM).
Regarding `Cc1c(-c2nn3c(-c4ccc(O)cc4)nnc3s2)[se]c2ncnc(Nc3ccc(Cl)cc3)c12`, the IC50 in test [1] was 13.72 µg/mL (≈ 25.5 µM); in test [2], 11.02 µg/mL (≈ 20.4 µM); in test [3], 15.38 µg/mL (≈ 28.5 µM). Further, the MIC worked out at 3.12 µg/mL with Bacillus subtilis; 6.25 µg/mL in the test with Escherichia coli; 6.25 µg/mL in the test with Staphylococcus aureus; 6.25 µg/mL with Klebsiella pneumoniae; 1.56 µg/mL (≈ 2.89 µM) in the test with Candida albicans; 3.12 µg/mL (≈ 5.79 µM) with Aspergillus flavus.
On to `Cc1c(-c2nn3c(-c4ccccc4)nnc3s2)[se]c2ncnc(Nc3ccc(Cl)cc3)c12`, for which the IC50 in test [1] was 18.41 µg/mL (≈ 35.2 µM); in [2], 14.82 µg/mL (≈ 28.3 µM); in [3] it was 17.03 µg/mL (≈ 32.6 µM). Further, the MIC is more than 100 µg/mL in the test with Bacillus subtilis; more than 100 µg/mL in the test with Escherichia coli; 50 µg/mL in the test on Staphylococcus aureus; more than 100 µg/mL with Klebsiella pneumoniae; more than 100 µg/mL with Candida albicans; 50 µg/mL (≈ 95.6 µM) in the test on Aspergillus flavus.
As for `COc1ccc(-c2nnc3sc(-c4[se]c5ncnc(Nc6ccc(F)c(Cl)c6)c5c4C)nn23)cc1`, the concentration for half-maximal inhibition (IC50) in test [1] worked out at 12.74 µg/mL (≈ 22.3 µM); in test [2], 10.41 µg/mL (≈ 18.2 µM); in test [3], 17.08 µg/mL (≈ 29.9 µM). The minimal inhibitory concentration (MIC) in the test with Bacillus subtilis was found to be 3.12 µg/mL; in the test on Escherichia coli it was 6.25 µg/mL; in the test with Staphylococcus aureus it was 6.25 µg/mL; in the test with Klebsiella pneumoniae, 6.25 µg/mL; in the test with Candida albicans, 3.12 µg/mL (≈ 5.47 µM); in the test with Aspergillus flavus it was 3.12 µg/mL (≈ 5.47 µM).
For the compound `Cc1cc(C(C)(C)C)c(O)c(C(C)(C)C)c1` [BUTYLATED HYDROXYTOLUENE], the results for the IC50 in [1], in test [2] and in test [3] were 19.06 µg/mL (≈ 86.5 µM), 16.53 µg/mL (≈ 75 µM) and 17.82 µg/mL (≈ 80.9 µM), respectively.
Consider `Cc1c(-c2nn3c(-c4ccc([N+](=O)[O-])cc4)nnc3s2)[se]c2ncnc(Nc3ccc(F)c(Cl)c3)c12`, for which the IC50 in [1] was 30.17 µg/mL (≈ 51.5 µM); in test [2], 26.94 µg/mL (≈ 46 µM); in [3], 36.42 µg/mL (≈ 62.2 µM). In addition, the MIC in the test on Bacillus subtilis was 100 µg/mL; with Escherichia coli, 50 µg/mL; with Staphylococcus aureus, 100 µg/mL; in the test with Klebsiella pneumoniae, 50 µg/mL; in the test with Candida albicans it was more than 100 µg/mL; in the test with Aspergillus flavus, more than 100 µg/mL.
On to `O=C1O[C@H]([C@@H](O)CO)C(O)=C1O` [ASCORBIC ACID], for which the IC50 in test [1] is 14.62 µg/mL (≈ 83 µM); in test [2] it was 12.27 µg/mL (≈ 69.7 µM); in test [3], 15.24 µg/mL (≈ 86.5 µM).
`Cc1ccc(-c2nnc3sc(-c4[se]c5ncnc(Nc6ccc(Cl)cc6)c5c4C)nn23)cc1`: the results for the IC50 in test [1], in [2] and in test [3] were 21.64 µg/mL (≈ 40.3 µM), 13.31 µg/mL (≈ 24.8 µM) and 19.14 µg/mL (≈ 35.6 µM), respectively. For the same compound, the MIC with Bacillus subtilis is 50 µg/mL; in the test on Escherichia coli, 50 µg/mL; in the test on Staphylococcus aureus it was 25 µg/mL; in the test with Klebsiella pneumoniae it was 25 µg/mL; in the test on Candida albicans, more than 100 µg/mL; in the test with Aspergillus flavus, 50 µg/mL (≈ 93.1 µM).
`OC(Cn1cncn1)(Cn1cncn1)c1ccc(F)cc1F` [FLUCONAZOLE]: the MIC in the test on Candida albicans and with Aspergillus flavus was 3.12 µg/mL (≈ 10.2 µM) each time.
`Cc1c(-c2nn3c(-c4ccc(O)cc4)nnc3s2)[se]c2ncnc(Nc3ccc(F)c(Cl)c3)c12`: the figures for the IC50 in test [1], in test [2] and in test [3] were 8.2 µg/mL (≈ 14.7 µM), 9.46 µg/mL (≈ 17 µM) and 12.54 µg/mL (≈ 22.5 µM), respectively. The minimum inhibitory concentration (MIC) with Bacillus subtilis worked out at 3.12 µg/mL; in the test on Escherichia coli, 3.12 µg/mL; with Staphylococcus aureus it was 3.12 µg/mL; with Klebsiella pneumoniae, 3.12 µg/mL; in the test on Candida albicans, 1.56 µg/mL (≈ 2.8 µM); in the test on Aspergillus flavus it was 1.56 µg/mL (≈ 2.8 µM).
On to `Cc1c(-c2nn3c(-c4ccccc4)nnc3s2)[se]c2ncnc(Nc3ccc(F)c(Cl)c3)c12`, for which the IC50 in test [1] amounted to 20.27 µg/mL (≈ 37.5 µM); in [2], 13.24 µg/mL (≈ 24.5 µM); in [3], 22.92 µg/mL (≈ 42.4 µM). Besides, the MIC in the test with Bacillus subtilis is 50 µg/mL; with Escherichia coli, 100 µg/mL; in the test on Staphylococcus aureus it was 50 µg/mL; in the test on Klebsiella pneumoniae, 100 µg/mL; with Candida albicans, 25 µg/mL (≈ 46.2 µM); with Aspergillus flavus it was 50 µg/mL (≈ 92.4 µM).
On to `Cc1ccc(-c2nnc3sc(-c4[se]c5ncnc(Nc6ccc(F)c(Cl)c6)c5c4C)nn23)cc1`, for which the results for the half-inhibitory concentration (IC50) in [1], in [2] and in [3] were 16.52 µg/mL (≈ 29.8 µM), 12.86 µg/mL (≈ 23.2 µM) and 18.36 µg/mL (≈ 33.1 µM), respectively. For the same compound, the MIC in the test with Bacillus subtilis turned out to be 12.5 µg/mL; in the test with Escherichia coli, 12.5 µg/mL; in the test on Staphylococcus aureus it was 6.25 µg/mL; with Klebsiella pneumoniae, 12.5 µg/mL; in the test with Candida albicans it was 25 µg/mL (≈ 45.1 µM); with Aspergillus flavus it was 12.5 µg/mL (≈ 22.5 µM).

The term MIC denotes the lowest concentration found to suppress growth. What is called IC50 is the concentration needed to halve the response being measured.
